Measured values from ChEMBL document CHEMBL1132297, “Novel cryptophycin antitumor agents: synthesis and cytotoxicity of fragment "B" analogues” (J Med Chem, 1999).

system: CCRF-CEM; experiment: In vitro cytotoxicity against human leukemia CCRF-CEM tumor cell lines; assay type: functional, cell-based
Procedure, shortened: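 Log-phase cells seeded at 4.8×10^4 cells per well in RPMI-1640 with 10% dialyzed FBS and 25 mM HEPES. Compounds were dissolved in DMSO at 0.2 mg/mL, serially diluted 1:3 in DMSO, and added to duplicate wells; DMSO final 0.5%, with DMSO-only control wells. Exposure 72 h at 37 °C, 5% CO2. Suspension cells counted by Coulter counter; IC50 from dose–response curves.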

SMILES | IC50 [nM]
CC(C)C[C@@H]1OC(=O)C(C)(C)CNC(=O)[C@@H]([C@H](C)O)NC(=O)/C=C/C[C@@H]([C@H](C)[C@H]2O[C@@H]2c2ccccc2)OC1=O | 1060
CC(C)C[C@@H]1OC(=O)C(C)(C)CNC(=O)[C@@H](Cc2ccc(N)c(Cl)c2)NC(=O)/C=C/C[C@@H]([C@H](C)/C=C/c2ccccc2)OC1=O | 500
CC(C)C[C@@H]1OC(=O)C(C)(C)CNC(=O)[C@@H](Cc2ccc(NC(=O)OCC3c4ccccc4-c4ccccc43)cc2)NC(=O)/C=C/C[C@@H]([C@H](C)/C=C/c2ccccc2)OC1=O | > 1200
CC(C)C[C@@H]1OC(=O)C(C)(C)CNC(=O)[C@@H](Cc2ccc(O)c(O)c2)NC(=O)/C=C/C[C@@H]([C@H](C)/C=C/c2ccccc2)OC1=O | 1300
CC(C)C[C@@H]1OC(=O)C(C)(C)CNC(=O)[C@@H](CCc2ccccc2)NC(=O)/C=C/C[C@@H]([C@H](C)/C=C/c2ccccc2)OC1=O | 1660
COc1ccc(C[C@H]2NC(=O)/C=C/C[C@@H]([C@H](C)C3O[C@@H]3c3ccccc3)OC(=O)[C@H](CC(C)C)OC(=O)C(C)(C)CNC2=O)cc1Cl (stereo not given in full) | 0.022
CC(C)C[C@@H]1OC(=O)C(C)(C)CNC(=O)[C@@H](Cc2ccc(O)c(Cl)c2)NC(=O)/C=C/C[C@@H]([C@H](C)/C=C/c2ccccc2)OC1=O | 269
CC(C)C[C@@H]1OC(=O)C(C)(C)CNC(=O)[C@@H](Cc2ccccc2)NC(=O)/C=C/C[C@@H]([C@H](C)[C@H]2O[C@@H]2c2ccccc2)OC1=O | 0.183
CC(C)C[C@@H]1OC(=O)C(C)(C)CNC(=O)[C@@H](Cc2cccc3ccccc23)NC(=O)/C=C/C[C@@H]([C@H](C)[C@@H]2O[C@H]2c2ccccc2)OC1=O | 327
CC(C)C[C@@H]1OC(=O)C(C)(C)CNC(=O)[C@@H](CC2CCCCC2)NC(=O)/C=C/C[C@@H]([C@H](C)/C=C/c2ccccc2)OC1=O | > 1680
CC(C)C[C@@H]1OC(=O)C(C)(C)CNC(=O)[C@@H](Cc2cccnc2)NC(=O)/C=C/C[C@@H]([C@H](C)/C=C/c2ccccc2)OC1=O | 997
CC(C)C[C@@H]1OC(=O)C(C)(C)CNC(=O)[C@@H](CCc2ccccc2)NC(=O)/C=C/C[C@@H]([C@H](C)[C@@H]2O[C@H]2c2ccccc2)OC1=O | > 1620
CC(C)C[C@@H]1OC(=O)C(C)(C)CNC(=O)[C@@H](Cc2ccc3ccccc3c2)NC(=O)/C=C/C[C@@H]([C@H](C)/C=C/c2ccccc2)OC1=O | > 1570
CC(C)C[C@@H]1OC(=O)C(C)(C)CNC(=O)[C@@H](Cc2ccc3ccccc3c2)NC(=O)/C=C/C[C@@H]([C@H](C)[C@@H]2O[C@H]2c2ccccc2)OC1=O | 866
CC(C)C[C@@H]1OC(=O)C(C)(C)CNC(=O)[C@@H](c2ccc(O)cc2)NC(=O)/C=C/C[C@@H]([C@H](C)/C=C/c2ccccc2)OC1=O | > 1690
CC(C)C[C@@H]1OC(=O)C(C)(C)CNC(=O)[C@H]2CCCN2C(=O)/C=C/C[C@@H]([C@H](C)[C@H]2O[C@@H]2c2ccccc2)OC1=O | 1350
CC(C)C[C@@H]1OC(=O)C(C)(C)CNC(=O)[C@@H](Cc2ccc(N)cc2)NC(=O)/C=C/C[C@@H]([C@H](C)[C@H]2O[C@@H]2c2ccccc2)OC1=O | 10.1
CC(C)C[C@@H]1OC(=O)C(C)(C)CNC(=O)[C@@H](Cc2ccc(NC(=O)OCC3c4ccccc4-c4ccccc43)cc2)NC(=O)/C=C/C[C@@H]([C@H](C)C2OC2c2ccccc2)OC1=O (stereo not given in full) | 115
CC(C)C[C@@H]1OC(=O)C(C)(C)CNC(=O)[C@@H](CC2CCCCC2)NC(=O)/C=C/C[C@@H]([C@H](C)[C@H]2O[C@@H]2c2ccccc2)OC1=O | 8.8
CC(C)C[C@@H]1OC(=O)C(C)(C)CNC(=O)[C@@H](c2ccc(O)cc2)NC(=O)/C=C/C[C@@H]([C@H](C)[C@H]2O[C@@H]2c2ccccc2)OC1=O | 274
CC(C)C[C@@H]1OC(=O)C(C)(C)CNC(=O)[C@@H](Cc2ccc(N(C)C)c(Cl)c2)NC(=O)/C=C/C[C@@H]([C@H](C)[C@H]2O[C@@H]2c2ccccc2)OC1=O | 0.054
CC(C)C[C@@H]1OC(=O)C(C)(C)CNC(=O)[C@@H](Cc2ccc(NC(=O)OCC3c4ccccc4-c4ccccc43)c(Cl)c2)NC(=O)/C=C/C[C@@H]([C@H](C)C2OC2c2ccccc2)OC1=O (stereo not given in full) | 15.3
CC(C)C[C@@H]1OC(=O)C(C)(C)CNC(=O)[C@@H](Cc2ccc(O)c(Cl)c2)NC(=O)/C=C/C[C@@H]([C@H](C)[C@H]2O[C@@H]2c2ccccc2)OC1=O | 0.52

SMILES | IC50 [nM]
CC(C)C[C@@H]1OC(=O)C(C)(C)CNC(=O)[C@@H](C(C)C)NC(=O)/C=C/C[C@@H]([C@H](C)/C=C/c2ccccc2)OC1=O | > 1850
CC(C)C[C@@H]1OC(=O)C(C)(C)CNC(=O)[C@@H](Cc2ccc(I)cc2)NC(=O)/C=C/C[C@@H]([C@H](C)/C=C/c2ccccc2)OC1=O | 607
CC(C)C[C@@H]1OC(=O)C(C)(C)CNC(=O)[C@@H](Cc2ccc3ccccc3c2)NC(=O)/C=C/C[C@@H]([C@H](C)[C@H]2O[C@@H]2c2ccccc2)OC1=O | 48
CC(C)C[C@@H]1OC(=O)C(C)(C)CNC(=O)[C@H]2CCCN2C(=O)/C=C/C[C@@H]([C@H](C)/C=C/c2ccccc2)OC1=O | > 1860
CC(C)C[C@@H]1OC(=O)C(C)(C)CNC(=O)CNC(=O)/C=C/C[C@@H]([C@H](C)[C@H]2O[C@@H]2c2ccccc2)OC1=O | > 1940
CC(C)C[C@@H]1OC(=O)C(C)(C)CNC(=O)[C@@H](Cc2cccc3ccccc23)NC(=O)/C=C/C[C@@H]([C@H](C)[C@H]2O[C@@H]2c2ccccc2)OC1=O | 35
COc1ccc(C[C@H]2NC(=O)/C=C/C[C@@H]([C@H](C)/C=C/c3ccccc3)OC(=O)[C@H](CC(C)C)OC(=O)C(C)(C)CNC2=O)cc1Cl | 13.8
CC(C)C[C@@H]1OC(=O)C(C)(C)CNC(=O)[C@@H](Cc2cccc3ccccc23)NC(=O)/C=C/C[C@@H]([C@H](C)/C=C/c2ccccc2)OC1=O | > 1570
CC(C)C[C@@H]1OC(=O)C(C)(C)CNC(=O)[C@@H](COCc2ccccc2)NC(=O)/C=C/C[C@@H]([C@H](C)/C=C/c2ccccc2)OC1=O | 856
CC(C)C[C@@H]1OC(=O)C(C)(C)CNC(=O)[C@@H](Cc2ccc(O)c(Cl)c2)NC(=O)/C=C/C[C@@H]([C@H](C)[C@@H]2O[C@H]2c2ccccc2)OC1=O | 31
CC(C)C[C@@H]1OC(=O)C(C)(C)CNC(=O)[C@@H](Cc2ccc(O)cc2)NC(=O)/C=C/C[C@@H]([C@H](C)/C=C/c2ccccc2)OC1=O | 734
CC(C)C[C@@H]1OC(=O)C(C)(C)CNC(=O)[C@@H](Cc2ccc(O)cc2)NC(=O)/C=C/C[C@@H]([C@H](C)[C@H]2O[C@@H]2c2ccccc2)OC1=O | 4.11
CC(C)C[C@@H]1OC(=O)C(C)(C)CNC(=O)[C@@H](Cc2ccccc2)NC(=O)/C=C/C[C@@H]([C@H](C)/C=C/c2ccccc2)OC1=O | 412
CC(C)C[C@@H]1OC(=O)C(C)(C)CNC(=O)[C@@H](COCc2ccccc2)NC(=O)/C=C/C[C@@H]([C@H](C)[C@@H]2O[C@H]2c2ccccc2)OC1=O | 975
CC(C)C[C@@H]1OC(=O)C(C)(C)CNC(=O)CNC(=O)/C=C/C[C@@H]([C@H](C)/C=C/c2ccccc2)OC1=O | > 2000
CC(C)C[C@@H]1OC(=O)C(C)(C)CNC(=O)[C@@H](CCc2ccccc2)NC(=O)/C=C/C[C@@H]([C@H](C)[C@H]2O[C@@H]2c2ccccc2)OC1=O | 598
CC(C)C[C@@H]1OC(=O)C(C)(C)CNC(=O)[C@@H]([C@H](C)O)NC(=O)/C=C/C[C@@H]([C@H](C)/C=C/c2ccccc2)OC1=O | > 1840
CC(C)C[C@@H]1OC(=O)C(C)(C)CNC(=O)[C@@H](Cc2ccc(N)c(Cl)c2)NC(=O)/C=C/C[C@@H]([C@H](C)[C@H]2O[C@@H]2c2ccccc2)OC1=O | 0.58
CC(C)C[C@@H]1OC(=O)C(C)(C)CNC(=O)[C@@H](Cc2ccc(NC(=O)OCC3c4ccccc4-c4ccccc43)c(Cl)c2)NC(=O)/C=C/C[C@@H]([C@H](C)/C=C/c2ccccc2)OC1=O | > 1250
CC(C)C[C@@H]1OC(=O)C(C)(C)CNC(=O)[C@@H](COCc2ccccc2)NC(=O)/C=C/C[C@@H]([C@H](C)[C@H]2O[C@@H]2c2ccccc2)OC1=O | 249
CC(C)C[C@@H]1OC(=O)C(C)(C)CNC(=O)[C@@H](Cc2ccc(N)cc2)NC(=O)/C=C/C[C@@H]([C@H](C)/C=C/c2ccccc2)OC1=O | 1540
CC(C)C[C@@H]1OC(=O)C(C)(C)CNC(=O)[C@@H](C(C)C)NC(=O)/C=C/C[C@@H]([C@H](C)[C@H]2O[C@@H]2c2ccccc2)OC1=O | > 1800
